Measurements reported in PMC5049450 (Journal of Clinical Pharmacology, 2015).
Like-named read-outs stand apart in the source and are kept apart here.

Experiments:
CYP3A = conditions: phase‐1 oxidative metabolism; cited from earlier work
plasma protein = conditions: across species; independent of drug concentration; cited from earlier work
[1] = cited from earlier work
[2] = healthy volunteers, cited from earlier work
Safety assessment = format: in vivo, human
Procedure, shortened: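 Noncancer Child–Pugh mild, moderate or severe hepatic impairment subjects (6 per group) and 13 healthy controls received one oral test-compound dose after an overnight fast. Safety was monitored throughout through adverse events, clinical laboratory tests, ECGs and physical examinations. Adverse events were graded by NCI-CTCAE v4.03 and relationship to drug was recorded. Safety follow-up was on day 31.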

[3] = rats; cited from earlier work
[4] = patients with advanced solid tumors, cited from earlier work
[5] = format: in vivo, human; design: AUC∞, unbound buparlisib GMR (90%CI) / Cmax, total buparlisib GMR (90%CI) / Cmax, unbound buparlisib GMR (90%CI): unit not given beside the values; conditions: for increase in Cmax compared with normal hepatic function / increase in buparlisib exposure (AUC∞) compared with normal hepatic function: total buparlisib
Procedure, shortened: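 After a single oral dose following an overnight fast, K3EDTA blood was drawn predose and at 0.5–336 h. Samples were centrifuged at 1500 g for 10 min at 3–5 °C and plasma stored at –70 °C. Plasma levels were measured by validated LC-MS/MS after solid-phase extraction with a stable-labelled internal standard. Parameters were derived by noncompartmental analysis and compared by ANOVA of log-transformed values, with hepatic function as the fixed effect.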

[6] = increased solubility at low pH; cited from earlier work
[7] = cited from earlier work; remark: listed apart in the source
[8] = coadministration with ritonavir
[9] = moderate‐hepatic‐function group
[10] = linear regression, severe hepatic impairment relative to control group (1.6 vs 1.0), not statistically significant
[11] = linear regression, severe hepatic impairment relative to control group (29.7 g/L vs 45.2 g/L), not statistically significant
[12] = mild hepatic impairment versus normal hepatic function group, 30 mg
[13] = moderate hepatic impairment versus normal hepatic function group, 30 mg

## Nc1cc(C(F)(F)F)c(-c2cc(N3CCOCC3)nc(N3CCOCC3)n2)cn1 [buparlisib]
CYP3A
  estimated fraction metabolized by CYP3A: > 0.9
Plasma protein
  plasma protein binding: 79–85%
[1]
  maximum tolerated dose: 100 mg/day
[2]; buparlisib with ritonavir
  apparent clearance: 3.27 L/h
  elimination half‐life (T1/2): 71.6 h
[2]; buparlisib without ritonavir
  apparent clearance: 5.37 L/h
  elimination half‐life (T1/2): 53.3 h
[2]; [8]
  increase in Cmax geometric mean ratio: 19%
  increase in buparlisib exposure (AUC∞): 73%
Safety assessment; all subjects
  subjects with QTcF >450 milliseconds: Eight subjects
  subjects with QTcF increase of >30 milliseconds from baseline: Six subjects
Safety assessment; mild‐hepatic‐function group
  subjects with QTcF increase of >30 milliseconds from baseline: 2
Safety assessment; moderate hepatic impairment, grade‐1 prolonged QTcF, grade‐1 hypertension
  subjects reporting treatment‐related AEs: 2 subjects
Safety assessment; [9]
  subjects with QTcF >450 milliseconds: 4
  subjects with QTcF increase of >30 milliseconds from baseline: 2
Safety assessment; normal hepatic function, grade‐1 dizziness, grade‐1 dermatitis acneiform
  subjects reporting treatment‐related AEs: 2 subjects
Safety assessment; normal‐hepatic‐function group
  subjects with QTcF increase of >30 milliseconds from baseline: 2
Safety assessment; severe hepatic impairment, grade‐2 thrombocytopenia
  subjects reporting treatment‐related AEs: 1 subject
Safety assessment; severe‐hepatic‐function group
  subjects with QTcF >450 milliseconds: 4
Safety assessment; single oral 30 mg, all subjects (N = 31)
  deaths during the study: no deaths
Safety assessment; single oral 30‐mg dose, subjects with and without hepatic impairment
  tolerability: well tolerated
[3]
  dose eliminated renally: 20–30%
[4]; following multiple doses
  increases in Cmax and AUC0–24 with dose: approximately dose‐proportional
[4]
  time of maximum plasma concentrations postdose: 1 to 4 h
[5]; human, plasma, po, 30 mg, AUC∞, geometric mean (CV%), single oral 30 mg, fasted, normal hepatic function (n = 13)
  AUC(0-inf): 6010 ng·h/mL
[5]; human, plasma, po, 30 mg, Cmax, geometric mean (CV%), single oral 30 mg, fasted, normal hepatic function (n = 13)
  Cmax: 221 ng/mL
[5]; human, plasma, po, 30 mg, T1/2, geometric mean (CV%), single oral 30 mg, fasted, normal hepatic function (n = 13)
  half-life: 53 h
[5]; human, plasma, po, 30 mg, Tmax, median (range), single oral 30 mg, fasted, normal hepatic function (n = 13)
  Tmax: 1 h
[5]; human, plasma, po, 30 mg, Vz/F, geometric mean (CV%), single oral 30 mg, fasted, normal hepatic function (n = 13)
  Vd/F: 381 L
[5]; [10]
  increase in AUC∞ associated with higher (52%) INR: 15%
  increase in Cmax associated with higher (52%) INR: 11%
[5]; [11]
  increase in AUC∞ associated with lower (34%) baseline albumin level: 26%
  increase in Cmax associated with lower (34%) baseline albumin level: 15%
[5]; [12]
  AUC∞, unbound buparlisib GMR (90%CI): 1.17 (0.84, 1.64)
  Cmax, total buparlisib GMR (90%CI): 1.26 (1.00, 1.58)
  Cmax, unbound buparlisib GMR (90%CI): 1.28 (0.99, 1.64)
[5]; mild hepatic impairment
  increase in Cmax compared with normal hepatic function: 26%
  increase in buparlisib exposure (AUC∞) compared with normal hepatic function: 16%
[5]; [13]
  AUC∞, unbound buparlisib GMR (90%CI): 1.18 (0.84, 1.65)
  Cmax, total buparlisib GMR (90%CI): 1.08 (0.87, 1.36)
  Cmax, unbound buparlisib GMR (90%CI): 1.12 (0.87, 1.44)
[5]; moderate hepatic impairment
  increase in Cmax compared with normal hepatic function: 8%
  increase in buparlisib exposure (AUC∞) compared with normal hepatic function: 14%
[5]; severe hepatic impairment versus normal hepatic function group, 30 mg
  Cmax, total buparlisib GMR (90%CI): 1.45 (1.15, 1.81)
[5]; severe hepatic impairment
  increase in Cmax compared with normal hepatic function: 45%
  increase in buparlisib exposure (AUC∞) compared with normal hepatic function: 20%
[5]; single oral 30 mg, fasted, mild hepatic impairment, Child–Pugh A (n = 6)
  CL/F, geometric mean (CV%): 4.3 (46) L/h
[5]; single oral 30 mg, fasted, moderate hepatic impairment, Child–Pugh B (n = 6)
  CL/F, geometric mean (CV%): 4.4 (62) L/h
[5]; single oral 30 mg, fasted, normal hepatic function (n = 13)
  CL/F, geometric mean (CV%): 5.0 (37) L/h
[5]; single oral 30 mg, fasted, severe hepatic impairment, Child–Pugh C (n = 6)
  CL/F, geometric mean (CV%): 4.2 (41) L/h
[5]; single oral 30 mg, subjects with or without hepatic impairment
  secondary absorption peak, time postdose: approximately 24 hours
[6]
  solubility: soluble
[7]
  permeability: highly permeable
